MsrA inhibitor: inhibits bovine methionine sulfoxide reductase A. AID 651718. inhibition, % at 15.5 µM. purified bovine MsrA, absorbance read-out. hit rate 0.75% among 360,000;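 further: 0% = vehicle wells with enzyme and 100% = reference inhibitor wells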
procasp3 activ: procaspase-3 (human) activation; hit rate 0.11% among 330,000; activation, % at 8.5 µM; P42574; recombinant procaspase-3 D3A, Ac-DEVD-pNA absorbance 405 nm; AID 463141;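 active means activation above the mean of all tested compounds plus 3 SD, cut at about 21% in these data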;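 further: 0% = DMSO alone and 100% = DMSO wells spiked with extra 5 µM PC-3 D3A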
Target sequence (P42574 whole entry D9A/D28A/D175A): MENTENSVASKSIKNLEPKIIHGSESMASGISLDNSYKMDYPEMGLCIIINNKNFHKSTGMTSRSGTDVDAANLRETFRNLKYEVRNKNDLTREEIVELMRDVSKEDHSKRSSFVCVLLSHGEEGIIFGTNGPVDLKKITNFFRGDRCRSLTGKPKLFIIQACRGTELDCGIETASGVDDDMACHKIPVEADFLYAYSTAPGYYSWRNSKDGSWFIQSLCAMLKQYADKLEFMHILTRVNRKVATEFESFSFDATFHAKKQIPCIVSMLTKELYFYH
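material = Procaspase-3 D3A mutant | probe or stimulus = Ac-DEVD-pNA | compound = single dose, 8.5 µM nominal compound, 0.8% DMSO | timing = 1 h preincubation, 2 h reaction | measured by = 405 nm absorbance of p-nitroaniline, reads at 0 and 120 min | benchmarks = DMSO-only low control, 5 µM PC-3 D3A high control | repeats = singlicate, each compound tested once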
MsrA act: activators of bovine methionine sulfoxide reductase A. purified bovine MsrA, absorbance read-out. activation, % at 10.6 µM. hit rate 0.3% among 360,000; in the data active means activation above about 7.5%;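 further: 0% = vehicle and 100% = reference activator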
procasp7 counter: counter-screen for procaspase-3 activators: activators of human procaspase-7; P55210; recombinant procaspase-7, Ac-DEVD-pNA absorbance 405 nm; D23A/D198A/D206A triple mutant, cannot self-cleave; scale: DMSO 0, 5 µM enzyme 100; activation, % at 8.5 µM; hit rate 0.093% among 330,000; AID 463210;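 active means percent activation above the screen-wide mean plus 3 SD, cut at about 25% in these data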
Target sequence (P55210 whole entry D23A/D198A/D206A): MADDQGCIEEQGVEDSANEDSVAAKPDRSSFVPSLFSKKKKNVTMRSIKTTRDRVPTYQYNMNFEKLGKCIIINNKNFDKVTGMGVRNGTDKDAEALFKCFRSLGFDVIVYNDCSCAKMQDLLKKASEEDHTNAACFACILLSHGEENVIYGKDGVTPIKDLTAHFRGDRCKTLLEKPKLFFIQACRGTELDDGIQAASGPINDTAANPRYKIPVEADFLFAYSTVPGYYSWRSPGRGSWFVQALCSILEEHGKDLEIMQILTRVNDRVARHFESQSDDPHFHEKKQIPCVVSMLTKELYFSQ
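Assay system: Uncleavable procaspase-7 mutant enzyme; Input: 2 µM procaspase-7 mutant as dispensed; Also added: DEVD-pNA substrate; Medium: Zinc-free HEPES pH 7.4 with 300 mM NaCl, 0.01% Triton X-100; Timing: 1 h compound preincubation, 2 h substrate cleavage, 25 °C; Measured by: Epi-absorbance of released pNA at 405 nm, two timepoints.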
A1 inh: inhibitors of the anti-apoptotic protein A1, read as caspase activation | MEF A1-2A-BIM cells, Caspase-Glo 3/7 luminescence, 3 h; percent of clofoctol response, vehicle zero | caspase activation, % (no concentration beside the values) | hit rate 0.066% among 330,000;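 active means over half of replicate activation scores above 10%, or exactly half above 10 with the replicate mean above 10; inconclusive means replicate mean below 10 yet half the replicates above 10; inactive means over half of replicates below 10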
MsrA inh confirm: confirmation of bovine MsrA inhibitors; purified bovine MsrA, absorbance read-out; inhibition, % at 15.5 µM; shares compounds with MsrA inhibitor; hit rate 41% among 2,300;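 further: coupled to thioredoxin reductase with NADPH and selenocystamine and DMSO as substrate; 0% = vehicle only and 100% = full effect of reference inhibitor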
* marks the source's active call; other numbers are inactive results; ! = not active in a repeat. Only some compounds are listed: those with a hit (about 1.2% of all), similar ones and a draw of the others. Unless noted, no stated cut-off is given here; in the data, active means inhibition above about 4.5%; inactive means the rest.

For Cc1ccsc1/C=N/NC(=O)c1ccco1 the results were MsrA inhibitor 5.6*, procasp3 activ 3.4, MsrA act -3.7, procasp7 counter 10.6, A1 inh -2.0 and MsrA inh confirm 5.8*.
`O=C(c1ccco1)N(c1ccccn1)c1ccccn1` gave MsrA inhibitor -0.5, procasp3 activ -6.7, MsrA act -0.8, procasp7 counter -8.2 and A1 inh -0.2.
Cc1cc(C(=O)N/N=C/c2sccc2C)no1 was read as MsrA inhibitor 2.7, procasp3 activ -12.2, MsrA act -4.5, procasp7 counter 7.6 and A1 inh -2.2.
For CC(=O)C(Sc1ncnc2c1nnn2-c1ccc(F)cc1)C(=O)N(C)C (configuration not stated) the results were MsrA inhibitor 5.7*, procasp3 activ -19.9, procasp7 counter -17.1, A1 inh -2.3 and MsrA inh confirm 2.6.
Screening COc1ccc(/C=N/N2C(=N)SCC2=O)cc1 returned MsrA inhibitor 6.3*, procasp3 activ 3.1, MsrA act -3.3, procasp7 counter 7.8, A1 inh -1.5 and MsrA inh confirm 4.3.
Screening O=S1(=O)N=C(N(CCO)/N=C/c2ccc(Cl)cc2)c2ccccc21 returned MsrA inhibitor 0.4, procasp3 activ 10.4, MsrA act -0.3, procasp7 counter -0.1 and A1 inh 1.1.
`N#C/C(=C(/O)c1ccco1)c1nc2ccccc2s1` gave MsrA inhibitor 4.8*!, procasp3 activ -2.5, MsrA act -14.0, procasp7 counter 0.1, A1 inh -4.6 and MsrA inh confirm 4.6*.
COc1ccc(S(=O)(=O)N(C)C[C@H]2Oc3ccc(NS(=O)(=O)c4cccs4)cc3C(=O)N([C@H](C)CO)C[C@@H]2C)cc1 was read as MsrA inhibitor 0.1 and MsrA act -3.2.
Cc1ccsc1/C=N/NC(=O)CNC(=O)c1ccco1 was read as MsrA inhibitor 3.4, procasp3 activ -2.2, MsrA act -4.8, procasp7 counter 1.8 and A1 inh 0.0.
`O=C1CCCc2nc(N3CCCCC3)sc21` gave MsrA inhibitor 5.8*, procasp3 activ 12.5, MsrA act -2.6, procasp7 counter 5.7, A1 inh -1.6 and MsrA inh confirm 5.2*.
For O=C(COC(=O)CCCN1C(=O)c2cccc3cccc(c23)C1=O)Nc1ccc(Cl)cc1 the results were MsrA inhibitor 4.8*, procasp3 activ 7.7, MsrA act -4.9, procasp7 counter 8.6, A1 inh 0.5 and MsrA inh confirm 0.6.
`O=C1c2ccccc2C(=O)c2c1cccc2N1CCCC1` gave MsrA inhibitor 36.4*, procasp3 activ -5.0, MsrA act 1.9, procasp7 counter -1.5, A1 inh 0.3 and MsrA inh confirm 0.3.
Screening CCN1C(=O)N/C(=C/c2ccc(C)o2)C1=O returned MsrA inhibitor 2.1, procasp3 activ -11.8, MsrA act -8.8, procasp7 counter -17.6 and A1 inh -0.3.
For COc1ccc(C(=O)N/N=C/c2ccc(SC)cc2)cc1 the results were MsrA inhibitor 5.2*, procasp3 activ 3.6, MsrA act -5.6, procasp7 counter 10.0, A1 inh -2.1 and MsrA inh confirm 5.9*.
COc1ccc(CN2C[C@H](COCc3ccccc3)Oc3cccc(F)c3S2(=O)=O)cc1 was read as MsrA inhibitor 0.2.
Screening CCc1cc2c(nc1CC)CCCN2S(=O)(=O)c1c(C)noc1C returned MsrA inhibitor 0.6.
Cc1ccc(/C=C/C(=O)Nc2nnc(C)s2)o1 was read as MsrA inhibitor 7.6*, procasp3 activ 6.0, MsrA act -3.9, procasp7 counter -4.9, A1 inh 0.4 and MsrA inh confirm 5.3*.
COC(=O)c1ccc(Nc2cc(C)nc3nc(C)nn23)cc1 was read as MsrA inhibitor 2.3, procasp3 activ 4.4, MsrA act -4.4, procasp7 counter -6.1 and A1 inh -0.7.
Screening CCC(C)/C(C)=N/Nc1ccc(S(N)(=O)=O)cc1[N+](=O)[O-] (configuration not stated) returned MsrA inhibitor 7.7*, procasp3 activ -5.0, MsrA act -8.0, procasp7 counter -14.2, A1 inh 1.1 and MsrA inh confirm 3.9.
For Cc1ccccc1Cn1nnc(-c2ccc3c(c2)OCO3)n1 the results were MsrA inhibitor 0.9, procasp3 activ 4.5, MsrA act -2.4, procasp7 counter 17.7 and A1 inh 0.0.
Screening COCc1[nH]nc2c1C(c1cccc(C(F)(F)F)c1)N(c1ccccc1)C2=O (configuration not stated) returned MsrA inhibitor 1.0.
`C[C@H](NC(=O)[C@H]1N2C(=O)c3ccccc3C2SC1(C)C)C(=O)N1CCC[C@H]1C(=O)O` (some centres not stated) gave MsrA inhibitor 1.3, procasp3 activ 12.5, MsrA act 0.1, procasp7 counter -3.1 and A1 inh 0.4.
For N#CCC(=O)Nc1ccccc1C(=O)O the results were MsrA inhibitor -0.9, procasp3 activ 10.8, MsrA act -2.6, procasp7 counter 3.6 and A1 inh -0.7.
COC(=O)C1=C(C)NC(=S)NC1c1cccc(OC)c1 (configuration not stated) was read as MsrA inhibitor 0.2.
For CC(=O)C1=C(C)N(CC(C)C)C(=S)NC1c1ccc(Br)cc1 (configuration not stated) the results were MsrA inhibitor 0.8.
For COc1ccc(/C=N/N=C2/NC(=O)C(CC(=O)NC(N)=O)S2)cc1 (configuration not stated) the results were MsrA inhibitor 3.4, procasp3 activ -8.2, MsrA act -2.5, procasp7 counter -0.1 and A1 inh -0.6.
O=C1c2ccccc2C(=O)c2c1ccc(O)c2O was read as MsrA inhibitor 1.4 and MsrA act -1.9.
Screening O=[N+]([O-])c1cc([N+](=O)[O-])c(N2CCOCC2)cc1NCc1ccccc1 returned MsrA inhibitor 36.1*, procasp3 activ -1.4, MsrA act -1.7, procasp7 counter -16.6, A1 inh -0.7 and MsrA inh confirm 35.6*.
CC(Nc1cc(N2CCOCC2)ccc1[N+](=O)[O-])c1ccccc1 (configuration not stated) was read as MsrA inhibitor 29.6*, procasp3 activ -50.7, MsrA act -0.8, procasp7 counter -16.4, A1 inh 1.1 and MsrA inh confirm 20.6*.
For O=C(CN1C(=O)S/C(=C/c2ccccn2)C1=O)N1CCOCC1 the results were MsrA inhibitor 5.3*, procasp3 activ 4.1, MsrA act -6.2, procasp7 counter -6.3, A1 inh 0.5 and MsrA inh confirm 4.8*.
Screening Cc1csc(N(C(=O)c2cccc(S(=O)(=O)N(C)C)c2)c2ccccc2)n1 returned MsrA inhibitor 0.0, procasp3 activ 5.2, MsrA act -4.7, procasp7 counter 0.9 and A1 inh -1.2.

Bioassay records (PubChem)
